Laboratory results published in ChEMBL document CHEMBL4130549, “Synthesis and bioactivities study of new antibacterial peptide mimics: The dialkyl cationic amphiphiles” (Eur J Med Chem, 2018).
The source made the active and inactive calls. No cut-off for these calls is given here.

Columns and labels:
Staphylococcus aureus [1] = assay: Antibacterial activity against methicillin-resistant Staphylococcus aureus isolate M3 after 16 to 20 hrs by broth microdilution method; assay type: functional
Outline: (§1)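 CLSI broth microdilution in cation-adjusted Mueller-Hinton broth. A 4-6 h culture was diluted to about 10⁶ CFU/mL and mixed 1:1 with twofold compound dilutions (256–0.5 µg/mL before mixing) prepared from aqueous stocks. Plates were incubated at 37 °C for 16-20 h. Each concentration was tested in duplicate, and the experiment was repeated at least twice.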

Staphylococcus aureus [2] = assay: Antibacterial activity against methicillin-resistant Staphylococcus aureus isolate M10 after 16 to 20 hrs by broth microdilution method; assay type: functional; outline: as §1
Staphylococcus aureus [3] = assay: Induction of cytoplasmic membrane depolarization in Staphylococcus aureus ATCC 29213 at 20 ug/ml measured every 2 mins for 12 mins by diSC35 staining based fluorescence assay; assay type: functional, organism-based
Outline: (§2)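 Mid-log cells (4–6 h) pelleted, washed and resuspended (~10^8 CFU/mL) in PBS for S. aureus, or in 5 mM HEPES, 5 mM glucose and 100 mM KCl (1:1:1) for E. coli. Preloaded with diSC35 (10 µM, 50 µL), 30 min for S. aureus and 40 min plus EDTA (200 µM, 50 µL) for E. coli. Baseline read 8 min (ex 622/em 670 nm), then compound added to 20 µg/mL final and read every 2 min for 12 min. Water control.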

Staphylococcus aureus [4] = assay: Antibacterial activity against methicillin-resistant Staphylococcus aureus isolate M8 after 16 to 20 hrs by broth microdilution method; assay type: functional; outline: as §1
Staphylococcus aureus [5] = assay: Antibacterial activity against methicillin-resistant Staphylococcus aureus isolate M6 after 16 to 20 hrs by broth microdilution method; assay type: functional; outline: as §1
Salmonella enterica = assay: Antibacterial activity against Salmonella enterica after 16 to 20 hrs by broth microdilution method; assay type: functional
Outline: (§3)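 Broth microdilution per CLSI in cation-adjusted Mueller-Hinton broth; 4-6 h cultures (~10⁸ CFU/mL) diluted to ~10⁶ CFU/mL and mixed 1:1 with twofold dilutions of water-dissolved compound (256 to 0.5 µg/mL). Incubated 16-20 h at 37 °C; MIC read visually. Each concentration run in duplicate, whole experiment repeated at least twice. MRSA, KPC and NDM-1 strains were clinical isolates.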

Staphylococcus aureus [6] = assay: Antibacterial activity against methicillin-resistant Staphylococcus aureus isolate M4 after 16 to 20 hrs by broth microdilution method; assay type: functional; outline: as §1
Escherichia coli [7] = assay: Induction of outer membrane permeabilization in Escherichia coli ATCC 25922 at 20 ug/ml measured every 2 mins for 12 mins by NPN staining based fluorescence assay; assay type: functional, organism-based
Outline: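 Mid-log E. coli (~10^8 CFU/mL) in black plates pre-incubated about 40 min with NPN (10 µM, 50 µL). Baseline read 8 min (ex 350/em 420 nm), then compound added to 20 µg/mL final and fluorescence followed every 2 min for 12 min. Water-treated control.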

Staphylococcus aureus [8] = assay: Antibacterial activity against methicillin-resistant Staphylococcus aureus isolate M2 after 16 to 20 hrs by broth microdilution method; assay type: functional; outline: as §1
Staphylococcus aureus [9] = assay: Antibacterial activity against methicillin-resistant Staphylococcus aureus isolate M9 after 16 to 20 hrs by broth microdilution method; assay type: functional; outline: as §1
[10] = Hemolytic activity in sheep RBC after 1 hr; assay type: ADME, cell-based, Ovis aries, Erythrocyte; conditions: sheep red blood cells (erythrocytes)
Outline: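 Sheep RBCs suspended at 5% in PBS; 150 µL added to 50 µL compound dilutions (5120 to 10 µg/mL series). Incubated 1 h at 37 °C, then centrifuged; supernatant absorbance read at 540 nm. Lysis (%) = (A−A0)/(Atotal−A0)×100, with untreated 5% RBC as A0 and 0.1% Triton X-100 as total.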

Staphylococcus aureus [11] = assay: Antibacterial activity against methicillin-resistant Staphylococcus aureus isolate M5 after 16 to 20 hrs by broth microdilution method; assay type: functional; outline: as §1
Staphylococcus aureus [12] = assay: Antibacterial activity against methicillin-resistant Staphylococcus aureus after 16 to 20 hrs by broth microdilution method; assay type: functional; outline: as §1
Staphylococcus aureus [13] = assay: Induction of inner membrane permeabilization in Staphylococcus aureus ATCC 29213 at 20 ug/ml measured every 2 mins for 12 mins by propidium iodide staining based fluorescence assay; assay type: functional, organism-based
Outline: (§4)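 Mid-log cells (~10^8 CFU/mL) pre-incubated with propidium iodide (10 µM, 50 µL), 30 min for S. aureus and 40 min for E. coli. Fluorescence (ex 535/em 617 nm) read for 8 min, then compound added to 20 µg/mL final and monitored every 2 min for 12 min. Water-treated control.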

Staphylococcus aureus [14] = assay: Antibacterial activity against Staphylococcus aureus ATCC 29213 after 16 to 20 hrs by broth microdilution method; assay type: functional; outline: as §1
Escherichia coli [15] = assay: Induction of inner membrane permeabilization in Escherichia coli ATCC 25922 at 20 ug/ml measured every 2 mins for 12 mins by propidium iodide staining based fluorescence assay; assay type: functional, organism-based; outline: as §4
Escherichia coli [16] = assay: Antibacterial activity against Escherichia coli ATCC 25922 after 16 to 20 hrs by broth microdilution method; assay type: functional; outline: as §3
Escherichia coli [17] = assay: Induction of cytoplasmic membrane depolarization in Escherichia coli ATCC 25922 at 20 ug/ml measured every 2 mins for 12 mins by diSC35 staining based fluorescence assay; assay type: functional, organism-based; outline: as §2
Staphylococcus aureus [18] = assay: Antibacterial activity against methicillin-resistant Staphylococcus aureus isolate M1 after 16 to 20 hrs by broth microdilution method; assay type: functional; outline: as §1
Staphylococcus aureus [19] = assay: Antibacterial activity against methicillin-resistant Staphylococcus aureus isolate M7 after 16 to 20 hrs by broth microdilution method; assay type: functional; outline: as §1
Enterococcus faecalis = assay: Antibacterial activity against Enterococcus faecalis after 16 to 20 hrs by broth microdilution method; assay type: functional; outline: as §3

Structure (SMILES)	MIC (Staphylococcus aureus [1])	MIC (Staphylococcus aureus [2])	Activity (Staphylococcus aureus [3])	MIC (Staphylococcus aureus [4])	MIC (Staphylococcus aureus [5])	MIC (Salmonella enterica)	MIC (Staphylococcus aureus [6])	Activity (Escherichia coli [7])	MIC (Staphylococcus aureus [8])	MIC (Staphylococcus aureus [9])	HC50 at 1 h [10]	MIC (Staphylococcus aureus [11])	MIC (Staphylococcus aureus [12])	Activity (Staphylococcus aureus [13])	MIC (Staphylococcus aureus [14])	Activity (Escherichia coli [15])	MIC (Escherichia coli [16])	Activity (Escherichia coli [17])	MIC (Staphylococcus aureus [18])	MIC (Enterococcus faecalis)	other results
CCCCCCCCCCN(CCCCCCCCCC)C(=O)[C@H](N)CO.Cl	32 µg/mL	32 µg/mL	Active	32 µg/mL	32 µg/mL	> 128 µg/mL	32 µg/mL	Active	32 µg/mL	32 µg/mL	> 1000 µg/mL	32 µg/mL	32 µg/mL	Active	16 µg/mL	Active	> 128 µg/mL	Active	32 µg/mL	32 µg/mL	MIC (Staphylococcus aureus [19]): 32 µg/mL
CCCCCCCCN(CCCCCCCC)C(=O)[C@@H](N)CC(C)C.Cl	2 µg/mL	4 µg/mL	Active	4 µg/mL	4 µg/mL	> 128 µg/mL	2 µg/mL	Active	2 µg/mL	4 µg/mL	> 1000 µg/mL	4 µg/mL	4 µg/mL	Active	2 µg/mL	Active	64 µg/mL	Active	4 µg/mL	2 µg/mL	MIC (Staphylococcus aureus [19]): 4 µg/mL
CCN(CC)C(=O)[C@@H](N)CCCCN.Cl.Cl			Active			> 128 µg/mL		Active			> 1000 µg/mL			Active	> 128 µg/mL	Active	> 128 µg/mL	Active		> 128 µg/mL	
CCCCCCCCCCN(CCCCCCCCCC)C(=O)[C@@H](N)CO.Cl	4 µg/mL	16 µg/mL	Active	16 µg/mL	8 µg/mL	> 128 µg/mL	4 µg/mL	Active	4 µg/mL	16 µg/mL	> 1000 µg/mL	16 µg/mL	16 µg/mL	Active	8 µg/mL	Active	> 128 µg/mL	Active	16 µg/mL	8 µg/mL	MIC (Staphylococcus aureus [19]): 8 µg/mL
CCCCN(CCCC)C(=O)[C@@H](N)CCCCN.Cl.Cl			Active			128 µg/mL		Active			743 µg/mL			Active	> 128 µg/mL	Active	> 128 µg/mL	Active		128 µg/mL	
C[C@@H](O)[C@H]1C(=O)N2C(C(=O)O)=C(S[C@@H]3CN[C@H](C(=O)N(C)C)C3)[C@H](C)[C@H]12 [MEROPENEM]																	< 0.125 µg/mL				
CCCCCCCCN(CCCCCCCC)C(=O)[C@@H](N)[C@@H](C)CC.Cl	4 µg/mL	4 µg/mL	Active	4 µg/mL	4 µg/mL	> 128 µg/mL	4 µg/mL	Active	4 µg/mL	4 µg/mL	293 µg/mL	4 µg/mL	4 µg/mL	Active	4 µg/mL	Active	> 128 µg/mL	Active	4 µg/mL	4 µg/mL	MIC (Staphylococcus aureus [19]): 4 µg/mL
CCCCCCN(CCCCCC)C(=O)[C@@H](N)CCCCN.Cl.Cl			Active			64 µg/mL		Active			496 µg/mL			Active	64 µg/mL	Active	64 µg/mL	Active		64 µg/mL	
CCCCCCCCN(CCCCCCCC)C(=O)[C@@H](N)Cc1ccccc1.Cl	16 µg/mL	32 µg/mL	Active	32 µg/mL	32 µg/mL	> 128 µg/mL	16 µg/mL	Active	16 µg/mL	32 µg/mL	> 1000 µg/mL	32 µg/mL	32 µg/mL	Active	8 µg/mL	Active	> 128 µg/mL	Active	32 µg/mL	128 µg/mL	MIC (Staphylococcus aureus [19]): 16 µg/mL
CCCCCN(CCCCC)C(=O)[C@@H](N)CCCCN.Cl.Cl			Active			128 µg/mL		Active			576 µg/mL			Active	128 µg/mL	Active	128 µg/mL	Active		128 µg/mL	
